The values below come from ChEMBL document CHEMBL2086351, “Α-aryl-N-alkyl nitrones, as potential agents for stroke treatment: synthesis, theoretical calculations, antioxidant, anti-inflammatory, neuroprotective, and brain-blood barrier permeability properties” (J Med Chem, 2012).

Molecules are shown by their SMILES. Calls of active or inactive are those of the source. The calls are words filed in the database; no cut-off is given here.

Data set [1] in a line: Induction of NO release in phosphate buffer at pH 7.4 assessed as nitrite level at 0.1 mM by nitrate reductase/NADPH based Griess assay in presence of L-cysteine. Format: physicochemical. Particulars: pH 7.4, 100 µM. The procedure, abridged:
(§1)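 Compounds at 100 μM final were dissolved in phosphate buffer pH 7.4 containing L-cysteine. Released NO was measured. Where indicated, 1 mM cysteine and a nitrate reductase/NADPH system were used. Sodium nitroprusside served as reference.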
A general note: The Griess reaction detects nitrite, a stable product of nitric oxide.

A short description of data set [2]: Antioxidant activity against AAPH-induced lipid peroxidation assessed as induction time of inhibition at 0.1 mM. Type of data set: functional.
Data set [3] can be described thus: Antioxidant activity assessed as Fe3+/ascorbic acid-induced hydroxyl radical scavenging activity at 0.1 mM after 30 mins. Format: functional. The procedure, abridged: (§2)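 Tested in vitro at 0.1 mM. The hydroxyl radical line measures competition with DMSO for hydroxyl radicals. Superoxide was generated at pH 7.4 and read as nitroblue tetrazolium reduction to formazan at 560 nm. LOX inhibition was measured by UV absorbance enzyme assay with plant lipoxygenase.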

Data set [4] in a line: Induction of NO release in phosphate buffer at pH 7.4 at 0.1 mM by Griess assay in presence of L-cysteine. Format: physicochemical. Conditions: pH 7.4, 100 µM. In short, it runs like this:
as §1

The nature of data set [5]: Neuroprotective activity in Sprague-Dawley rat primary cortical neurons assessed as reversal of oxygen-glucose deprivation-induced neuronal damage at 100 uM by treated 4 hrs after OGD challenge measured after 24 hrs by LDH release assay relative to control. Type of data set: functional, Cerebral cortex neuron. The procedure, abridged:
(§3)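 Primary cortical neurons, cultured 6–8 days, underwent 4 h oxygen–glucose deprivation followed by 24 h reperfusion. Compounds (1–250 μM) were added at reperfusion. Necrotic death was read as LDH release, normalized to untreated reperfusion cells as 100%. Four independent experiments; mean ± SEM; one-way ANOVA with Holm–Sidak post test.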

For data set [6], the target named is Lipoxygenase (Glycine max) (UniProt Q39829). The experiment in a line: Inhibition of soybean lipoxygenase assessed as conversion of sodium linoleate to 13-hydroperoxylinoleic acid at 0.1 mM by competitive inhibition assay. The procedure, abridged: as §2
The nature of data set [7]: Neuroprotective activity in Sprague-Dawley rat primary cortical neurons assessed as reversal of oxygen-glucose deprivation-induced neuronal damage at 250 uM by treated 4 hrs after OGD challenge measured after 24 hrs by LDH release assay relative to control. Type of data set: functional, Cerebral cortex neuron. In short, it runs like this:
as §3
Background: LDH leaks from cells whose membrane has failed.

The nature of data set [8]: Antioxidant activity assessed as inhibition of AAPH-induced lipid peroxidation at 0.1 mM by UV spectrophotometric analysis. Type of data set: functional.
The nature of data set [9]: Antioxidant activity assessed as superoxide anion radical scavenging activity at 0.1 mM after 10 mins by tetrazolium dye assay. Type of data set: functional. In short, it runs like this: as §2
Data set [10] is described as follows: Neuroprotective activity in Sprague-Dawley rat primary cortical neurons assessed as reversal of oxygen-glucose deprivation-induced neuronal damage at 5 mM by treated 4 hrs after OGD challenge measured after 24 hrs MTT assay relative to control. Type of data set: functional, cell-based. Particulars: Cerebral cortex neuron. The procedure, abridged: (§4)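 Primary cerebral cortex neurons, cultured 6–8 days, underwent 4 h oxygen–glucose deprivation. Compounds (0.1 μM–10 mM range) were added at the start of a 24 h reperfusion. Viability was read by MTT with untreated control as 100%. Neuroprotection = % recovery from the reperfusion-only value (0%) to control (100%). Three to five independent experiments; mean ± SEM.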
For orientation: Formazan colour is commonly taken as a measure of viable cells.

A short description of data set [11]: Neuroprotective activity in Sprague-Dawley rat primary cortical neurons assessed as reversal of oxygen-glucose deprivation-induced neuronal damage treated 4 hrs after OGD challenge measured after 24 hrs MTT assay. Format: functional, cell-based. Particulars: Cerebral cortex neuron. The procedure, abridged: as §4
For the next data set, the system named is Rattus norvegicus. As to the kind of experiment: Antiinflammatory activity in Fisher 344 rat assessed as inhibition of carrageenan-induced paw edema at 0.01 mmol/kg, ip measured 3.5 hrs after carrageenan challenge. Particulars: Fisher 344, ip. Type of data set: functional. In short, it runs like this:
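Percent inhibition of carrageenan-induced rat paw oedema relative to untreated controls. Compounds given at 0.01 mmol/kg. Six animals per group in two independent experiments (n = 6 × 2), reported as mean ± SD. Significance versus controls by Student's t test.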

Data set [12] can be described thus: Neuroprotective activity in Sprague-Dawley rat primary cortical neurons assessed as reversal of oxygen-glucose deprivation-induced neuronal damage at 10 uM by treated 4 hrs after OGD challenge measured after 24 hrs by LDH release assay relative to control. Type of data set: functional, Cerebral cortex neuron. In short, it runs like this:
as §3

Data set [13] can be described thus: Permeability of the compound at pH 7.4 by PAMPA. Format: ADME. Conditions: read-out: permeability. In short, it runs like this: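 PAMPA-BBB method of Di et al. (passive blood–brain barrier permeation). Effective permeability is reported as Pe in 10−6 cm s−1.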
A short description of data set [14]: Neuroprotective activity in Sprague-Dawley rat primary cortical neurons assessed as reversal of oxygen-glucose deprivation-induced neuronal damage at 1 uM by treated 4 hrs after OGD challenge measured after 24 hrs by LDH release assay relative to control. Format: functional, Cerebral cortex neuron. The procedure, abridged:
as §3

The subject of data set [15] is Radical scavenging activity. As to the kind of experiment: Antioxidant activity assessed as DPPH radical scavenging activity at 0.5 mM after 2 hrs by spectrophotometric analysis. Type of data set: functional. In short, it runs like this: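 DPPH radical test, measuring initial absorbance and absorbance after reaction spectrophotometrically.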
The subject of a further data set is Mus musculus. The experiment in a line: Neuroprotective activity in NMRI mouse assessed as protection against tert-butyl hydroperoxide-mediated lethality at 150 mg/kg, ip administered 30 mins before t-BHP challenge measured after 1 to 24 hrs. Format: functional. Conditions: route intraperitoneal.
The test system of data set [16] is Radical scavenging activity. The experiment in a line: Antioxidant activity assessed as DPPH radical scavenging activity at 15 uM after 2 hrs by spectrophotometric analysis. Format: functional.
The nature of data set [17]: Neuroprotective activity in Sprague-Dawley rat primary cortical neurons assessed as reversal of oxygen-glucose deprivation-induced neuronal damage at 1 uM by treated 4 hrs after OGD challenge measured after 24 hrs MTT assay relative to control. Format: functional, cell-based. Particulars: Cerebral cortex neuron. In short, it runs like this: as §4
Data set [18] is described as follows: Neuroprotective activity in Sprague-Dawley rat primary cortical neurons assessed as reversal of oxygen-glucose deprivation-induced neuronal damage at 100 uM by treated 4 hrs after OGD challenge measured after 24 hrs MTT assay relative to control. Format: functional, cell-based. Conditions: Cerebral cortex neuron. The procedure, abridged: as §4
The nature of data set [19]: Neuroprotective activity in Sprague-Dawley rat primary cortical neurons assessed as reversal of oxygen-glucose deprivation-induced neuronal damage at 250 uM by treated 4 hrs after OGD challenge measured after 24 hrs MTT assay relative to control. Format: functional, cell-based. Particulars: Cerebral cortex neuron. In short, it runs like this: as §4

What is called inhibition is the relative decrease from the control value, in per cent. Regarding `CC(C)(C)/[N+]([O-])=C/c1ccccc1`, the Activity was 4.5% in data set [1]; 90% in [3]; 2% in [4]; 67.82% in data set [5]; 73.2% in [7]; 15% in [9]. Also, the Activity in data set [10] was -13.4%. Moreover, the TIME in data set [2] is 0 h. Also, in [6], the inhibition was found to be 83%. In data set [8], the inhibition result is “inactive”. Moreover, in data set [11], the result was inactive.

As usually defined, the inhibition in vivo is the share of the control response that was lost under treatment. Regarding `CC(C)(C)/[N+]([O-])=C/c1cccnc1Br`, the Activity in data set [1] was 5.5%; in data set [3] it was 93%; in data set [4], 4%; in data set [9] it was 10%. In addition, in data set [2], the TIME is 0.133 h. Moreover, in the data set on Rattus norvegicus, the inhibition in vivo at 10 µmol/kg is 23.2%. In addition, the inhibition in [6] came out at 88%; in data set [8] it was 40%.

Consider `COc1ccc2c(c1)c(CC(=O)O)c(C)n2C(=O)c1ccc(Cl)cc1` [INDOMETHACIN], for which the inhibition in vivo at 10 µmol/kg with Rattus norvegicus came out at 47%.

Take `Cc1ccc2nc(Cl)c(/C=[N+](\[O-])C(C)(C)C)cc2c1`: the TIME in data set [2] was found to be 0.945 h. In addition, the Activity in data set [3] came out at 100%; in data set [12], 62.22%; in [9] it was 12%; in [14], 70.17%; in data set [15], 1.7%; with Mus musculus it was 70%. In data set [6], the inhibition result was “inactive”. Further, in [8], the inhibition was determined as 85%. In addition, the Papp in data set [13] was 15 ×10⁻⁶ cm/s.

For `O=c1c(O)c(-c2ccc(O)c(O)c2)oc2cc(O)cc(O)c12`, the Activity in data set [16] turned out to be 94.2%.

With `[O-]/[N+](=C\c1ccc(Br)o1)Cc1ccccc1`, in data set [2], the TIME stood at 0 h. Also, the inhibition in data set [6] was determined as 17%. Further, the Activity in [12] was found to be 114.17%; in [14], 61.87%; in data set [15] it was 8.6%; in the data set with Mus musculus it was 42%.

`C/[N+]([O-])=C/c1ccccc1`: the TIME in [2] came to 0.0167 h. In addition, the inhibition in vivo at 10 µmol/kg in the data set with Rattus norvegicus was 26.5%. For the same compound, the Activity in [3] is 77%; in [9] it was 8%. The figures for the inhibition in data set [6] and in [8] were 22% and 5%, respectively. For the same compound, in data set [11], the outcome was inactive.

In the case of `CC(C)(C)/[N+]([O-])=C/c1cccc(C(F)(F)F)c1`, in [2], the TIME worked out at 0 h. Moreover, the Activity in data set [17] is 71.2%; in [3], 60%; in data set [7], 70.08%; in data set [18], 101%; in data set [9] it was 29%; in data set [19] it was 81.2%. The figures for the Activity (in data set [15]; with Mus musculus) were 0.9% and 12%, respectively. Besides, the inhibition in data set [6] is 65%. The Papp in [13] was 27 ×10⁻⁶ cm/s.

For the compound `COc1cc(/C=C/C(=O)CC(=O)/C=C/c2ccc(O)c(OC)c2)ccc1O`, in data set [16], the Activity was 35%.
